Screens deposited in PubChem by several laboratories.
A selection: hits, their analogues and other compounds. The true share with any hit is near 2.6%.
Myeloid diff MLP: induction of myeloid progenitor differentiation, primary screen, cell-based, flow cytometry, MLPCN library. ER-HoxA9 myeloid progenitors, lysozyme-GFP differentiation. calls only at 10 µM. 360,000 compounds, 1% hits;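 active = normalized GFP-positive differentiation at or above the plate's own cutoff, the solvent-only control mean plus 3 SD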;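 note: cells exposed to compound for four days before flow analysis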
SKN-1 block: suppressors of acrylamide-induced Pgst-4::GFP reporter in worms, primary screen, SKN-1 inhibitor project, whole organism, uHTS, GFP/RFP fluorescence ratio, strain VP596. C. elegans VP596 Pgst-4::GFP/RFP ratio, 24 h. inhibition, % at 21.8 µM. 360,000 compounds, 0.49% hits. AID 624304, 2012;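 active = interference check ratio from 0.5 to 1.5 plus GFP to RFP signal ratio inhibition reaching or exceeding a fixed threshold, cut at about 30% in these data, passing the limit was not always enough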
Rin1 Abl inh: inhibitors of Rin1-Abl protein binding, primary screen, biochemical, TR-FRET; Tyrosine-protein kinase ABL1 (Homo sapiens) + Ras and Rab interactor 1 (Homo sapiens), …; inhibition, % at 7.35 µM; 360,000 compounds, 0.4% hits; in the data active = inhibition above about 5%, passing the limit was not always enough
T cell HTS: modulators of CD8 T cell-vesicle binding, primary screen, mouse 2C CD8+ T cells, flow cytometry. response (vesicle binding), % at 7 µM. 2C CD8+ T cell-vesicle binding; active compounds read low. 330,000 compounds, 0.068% hits. AID 2052, 2009;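 active = response, share of CD8 T cells binding vesicles, and their 90th percentile fluorescence all below set limits, cut at about 80% in these data, passing the limit was not always enough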;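 note: values below 100% mean blocked vesicle binding to the CD8+ T cells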
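Test system: purified 2C TCR transgenic mouse naive CD8+ T cells. Probe or stimulus: QL9-peptide-loaded Drosophila micro-vesicles bearing Ld, ICAM-1 and B7-1. Incubation: binding step 1.5 h, 37 °C, antibody labelling 20 min, ice. Measured by: flow cytometry of vesicle-bound cells.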
GRK2 aptamer HTS: compounds blocking aptamer binding on GRK2 – biochemical, human GRK2, bead flow cytometry, HTS, primary screen; Beta-adrenergic receptor kinase 1 (Homo sapiens), P25098; FAM-aptamer displacement from GRK2; inhibition of aptamer binding, % at 10 µM; 330,000 compounds, 0.59% hits;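 active = inhibition of aptamer binding above 40%, roughly 3 SD of noise, on plates passing a quality check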;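 note: median bead fluorescence of bound FAM aptamer so fluorescent compounds give negative values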
Rce1 inh: yeast Rce1p protease inhibitors, primary screen, biochemical, fluorescence, cell-free homogeneous; 290,000 compounds, 0.27% hits; yeast membranes, quenched prenylated peptide cleavage fluorescence; calls only; CAAX prenyl protease 2 (Saccharomyces cerevisiae (strain ATCC 204508 / S288c)), Q03530;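 active = fall in fluorescence gain of 50% or more versus controls, with final raw signal at or below 3038400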;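 note: plate controls were neutral control wells for no effect and wells lacking membranes for full effect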
An asterisk follows results filed as active; i = inactive; ? = inconclusive; / = no result shown; + = active, no number.

SMILES	Myeloid diff MLP	SKN-1 block	Rin1 Abl inh	T cell HTS	GRK2 aptamer HTS	Rce1 inh
CSc1ccc(C(=O)C2CCCN(C(=O)CCc3c(C)nn(C)c3C)C2)cc1 (centres undefined)	i	11.4	-2.5	352.4	1.0	i
c1ccc2c(c1)OCCc1c-2[nH]c2ccccc12	i	51.9*	-1.1	260.6	0.0	i
Cc1cc(C)n(-c2ccn(Cc3ccc(Cl)cc3Cl)c(=O)n2)n1	+	3.4	-3.3	174.6	0.0	i
CN(C)c1ccc(C(=O)/C=C/c2ccccc2)cc1	i	42.8*	0.2	192.8	1.0	i
COc1ccc(CC(=O)Nc2nc(-c3cc(OC)ccc3OC)cs2)cc1	i	9.0	0.5	423.3	0.0	i
CCOc1ccc(N(Cc2ccc(OC)cc2)C(=O)c2ccco2)cc1	i	-0.5	-2.8	207.5	2.0	+
CN1CCN(C(=O)c2ccc(-c3cccs3)s2)CC1	i	-7.9	-2.7	364.7	0.0	+
O=C1CN(C(=O)c2ccccc2)c2ccccc2N1	i	-11.4	-3.1	370.3	0.0	i
O=C(COC(=O)CN1C(=O)C2CCCCC2C1=O)Nc1c(Cl)cccc1Cl (centres undefined)	i	8.4	2.5	386.8	0.0	/
CCC/C(=N/NC(=O)c1ccccc1Cl)c1ccccc1	i	8.7	1.2	183.7	4.0	i
N#Cc1nc(N2CCOCC2)nc(N2CCOCC2)n1	i	36.1*	-1.2	185.0	0.0	i
COc1cc(N2CCCC2)c(OC)cc1/C=C(/C#N)c1ccc(Br)cc1	+	14.3	-1.9	381.2	0.0	i
CCN(CC)c1nc(C=Cc2ccc(N(C)C)cc2)c2nccnc2n1	+	79.3	-5.8	/	/	/
CCOc1ccc(C(=O)CCC(=O)N2CCN(c3ccc(O)cc3)CC2)cc1	+	-20.4	1.4	623.4	4.0	/
Cc1ccc(C=Cc2ccccn2)cc1	i	42.7*	0.9	/	/	/
CCN1/C(=C\C(=S)Nc2ccccc2)Sc2ccccc21	?	24.2	0.2	275.6	16.0	i
CCC(=O)N1CCC1(C)C(=O)Nc1cc(OC)ccc1OC (centres undefined)	i	14.3	1.6	/	/	/
COc1cccc(-n2cnnn2)c1	i	40.5*	0.7	135.9	2.0	i
CN1CCN(CCCNC(=O)c2ccc(/C=C3/Sc4ccccc4N(Cc4cccc(Cl)c4)C3=O)cc2)CC1	+	-8.8	-0.8	/	/	i
Cc1cc(C)n(CC(C)NCc2cn[nH]c2-c2ccc(C)c(C)c2)n1 (centres undefined)	+	-0.1	1.0	209.7	1.0	i
O=C(/C=C/c1cccc([N+](=O)[O-])c1)c1ccc([N+](=O)[O-])o1	+	4.6	-0.9	321.3	0.0	i
COc1cc(Cl)ccc1OC1(C)CCN(Cc2ccc(-c3ccccn3)cc2)C1 (centres undefined)	i	7.5	-1.7	/	/	/
NC(=O)CCCn1c(C(=O)c2cc(Cl)c(N)c(Cl)c2)c2ccc(C(F)(F)F)cc2[n+]1[O-]	i	4.5	-1.2	163.3	0.0	+
CN(C)S(=O)(=O)c1ccc(Cl)c(C(=O)NCc2ccco2)c1	i	1.4	0.0	681.7	0.0	i
CCC1CN2CCc3cc(OC)c(OC)cc3C2CC1CC1c2cc(OC)c(OC)cc2CCN1C(=O)C(Cc1c[nH]c2ccccc12)NC(=O)OC(C)(C)C (centres undefined)	+	9.4	-1.1	/	/	/
SMILES	Myeloid diff MLP	SKN-1 block	Rin1 Abl inh	T cell HTS	GRK2 aptamer HTS	Rce1 inh
CC(C)c1ccc(NC(=O)C2CCCN2S(=O)(=O)c2ccccc2F)cc1 (centres undefined)	i	4.3	-1.2	279.1	0.0	/
CN1CCN(CCCNC(=O)c2ccc(/C=C3\Sc4ccccc4N(Cc4ccc(F)cc4)C3=O)cc2)CC1	i	-5.4	-1.5	/	/	i
COc1cc2nc(NC(=O)c3ccc(F)cc3Cl)sc(=O)c2cc1OC	i	5.5	-4.4	566.5	0.0	i
O=C(CCS(=O)(=O)c1ccccc1)Nc1ccc(S(=O)(=O)Nc2ncccn2)cc1	i	1.7	5.4	175.9	0.0	i
COc1ccc(/C(O)=C/c2nc3ccccc3n(-c3ccccc3)c2=O)cc1	+	-37.4	0.4	170.4	0.0	i
O=S(=O)(NCCN1CCOCC1)c1ccc2ccccc2c1	i	6.9	-2.5	182.7	3.0	/
Nn1c(SCc2ccc(C(=O)O)cc2)nnc1-c1ccc(Cl)cc1Cl	i	7.6	-0.2	122.4	0.0	i
COC(=O)Nc1nc(C)c(C(=O)c2ccccc2)s1	i	15.5	-0.8	188.0	2.0	i
COc1ccc(Cl)cc1NC(=O)CCNS(=O)(=O)c1cccc2nonc12	i	9.2	-0.2	202.7	0.0	i
O=C1CN(C(=O)c2ccc(F)cc2)c2ccccc2N1	i	8.6	-0.5	25.9*	0.0	i
CCC(=O)N/N=C/c1ccc(-c2ccc([N+](=O)[O-])cc2)o1	i	-2.0	0.1	606.4	4.0	i
CCCC(C)C(=O)NCc1ccccc1OC (centres undefined)	i	40.6*	0.6	433.2	0.0	i
O=C(O)/C=C/c1ccc(O)cc1	i	4.2	-3.2	226.1	4.0	+
O=C(CCc1ccc(S(=O)(=O)N2CCOCC2)cc1)Nc1c(F)cccc1F	i	22.4	5.0	484.7	2.0	/
Cc1cc(C(=O)N[C@H](c2ccccc2)[C@@]2(C)C[C@@H]2[C@@H](C)C(=O)Nc2ccc3ccccc3c2)n(C)n1	i	-1.8	0.9	559.4	0.0	+
COC(=O)c1cc(S(=O)(=O)N2CCCCC2)ccc1N1CCOCC1	/	21.5	-1.1	190.0	0.0	i
COc1ccc(C2=NN(c3ccc(C=O)cc3)C(c3ccccc3)C2)cc1 (centres undefined)	/	/	/	540.4	3.0	?
C/C(=N\NC(=O)c1nnn(-c2nonc2N)c1-c1ccc2c(c1)OCO2)c1cccs1	i	-9.6	4.3	205.6	0.0	i
CN(C)C(=O)C(CCN1CCC(O)(c2ccc(Cl)cc2)CC1)(c1ccccc1)c1ccccc1	+	8.5	0.5	219.1	0.0	i
Cc1cc(O)c(-c2cc(C(=O)NCc3ccc4c(c3)OCO4)[nH]n2)cc1C	+	-18.3	1.7	267.3	0.0	i
